Calls of active or inactive are those of the source. No cut-off for these calls is given here.
How the values were obtained:
[1] = target: T1, Alpha-2B adrenergic receptor (Homo sapiens) (UniProt P18089); experiment: Antagonist activity at human alpha2B adrenergic receptor expressed in CHO cells assessed as inhibition of clonidine-induced extracellular acidification after 30 mins by cytosensor microphysiometry; assay type: functional, cell-based
T1 sequence (whole entry): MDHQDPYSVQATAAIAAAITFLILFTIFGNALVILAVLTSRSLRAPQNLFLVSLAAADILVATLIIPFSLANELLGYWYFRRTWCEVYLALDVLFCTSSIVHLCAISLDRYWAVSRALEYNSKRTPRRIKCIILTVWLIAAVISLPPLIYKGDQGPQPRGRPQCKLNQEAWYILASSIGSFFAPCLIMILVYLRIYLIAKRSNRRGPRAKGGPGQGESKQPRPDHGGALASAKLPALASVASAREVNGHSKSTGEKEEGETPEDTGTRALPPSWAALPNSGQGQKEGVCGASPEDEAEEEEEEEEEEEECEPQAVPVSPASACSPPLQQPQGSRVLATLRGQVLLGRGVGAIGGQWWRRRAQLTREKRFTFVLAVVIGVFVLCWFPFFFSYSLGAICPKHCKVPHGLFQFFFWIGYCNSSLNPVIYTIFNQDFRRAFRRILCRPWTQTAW
Procedure, shortened: (§1)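 pKb from cytosensor microphysiometry on CHO cells each expressing one human α2 subtype (α2A, α2B or α2C). Antagonist shift of the clonidine agonist concentration-effect curve was measured. Means ± SEM of three to six separate experiments.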

[2] = target: T2, Alpha-2A adrenergic receptor (Homo sapiens) (UniProt P08913); experiment: Antagonist activity at human alpha2A adrenergic receptor expressed in CHO cells assessed as inhibition of clonidine-induced extracellular acidification after 30 mins by cytosensor microphysiometry; assay type: functional, cell-based; procedure, shortened: as §1
T2 sequence (whole entry): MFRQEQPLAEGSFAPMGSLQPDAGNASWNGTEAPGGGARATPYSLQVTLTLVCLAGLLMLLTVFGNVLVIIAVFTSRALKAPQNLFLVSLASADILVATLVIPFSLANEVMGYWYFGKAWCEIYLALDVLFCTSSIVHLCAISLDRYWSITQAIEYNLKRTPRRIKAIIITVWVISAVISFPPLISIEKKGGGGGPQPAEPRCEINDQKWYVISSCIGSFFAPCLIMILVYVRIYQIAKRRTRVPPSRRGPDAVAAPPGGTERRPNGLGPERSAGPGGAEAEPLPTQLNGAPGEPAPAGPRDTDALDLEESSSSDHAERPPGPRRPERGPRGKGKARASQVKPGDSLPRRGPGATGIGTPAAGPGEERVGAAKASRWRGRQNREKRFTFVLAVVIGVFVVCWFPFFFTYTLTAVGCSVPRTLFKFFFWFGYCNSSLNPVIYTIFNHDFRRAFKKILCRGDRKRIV

[3] = target: T3, Alpha-2C adrenergic receptor (Homo sapiens, UniProt P18825); experiment: Displacement of [3H]RX821002 from human Alpha-2C adrenergic receptor expressed in CHO cells after 30 mins by scintillation counting; assay type: cell-based
T3 sequence (P18825 whole entry): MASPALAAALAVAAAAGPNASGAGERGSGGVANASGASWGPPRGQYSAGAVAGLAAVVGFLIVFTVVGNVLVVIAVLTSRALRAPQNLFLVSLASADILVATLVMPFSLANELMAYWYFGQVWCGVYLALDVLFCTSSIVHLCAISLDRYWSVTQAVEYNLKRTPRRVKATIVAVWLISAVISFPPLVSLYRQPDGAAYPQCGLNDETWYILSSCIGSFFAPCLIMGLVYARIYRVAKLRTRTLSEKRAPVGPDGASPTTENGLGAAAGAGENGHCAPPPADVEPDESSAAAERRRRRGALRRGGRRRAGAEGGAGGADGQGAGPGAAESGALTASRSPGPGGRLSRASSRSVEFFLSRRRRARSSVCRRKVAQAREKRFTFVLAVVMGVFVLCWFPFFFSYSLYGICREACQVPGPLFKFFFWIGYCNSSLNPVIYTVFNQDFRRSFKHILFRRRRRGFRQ

[4] = target: T4, Alpha-2B adrenergic receptor (Homo sapiens, UniProt P18089); experiment: Displacement of [3H]RX821002 from human alpha2B adrenergic receptor expressed in CHO cells after 30 mins by scintillation counting; assay type: cell-based
T4 sequence (P18089 whole entry): T1 sequence (whole entry)

[5] = target: T5, Alpha-2C adrenergic receptor (Homo sapiens) (UniProt P18825); experiment: Antagonist activity at human Alpha-2C adrenergic receptor expressed in CHO cells assessed as inhibition of clonidine-induced extracellular acidification after 30 mins by cytosensor microphysiometry; assay type: functional, cell-based; procedure, shortened: as §1
T5 sequence (whole entry): T3 sequence (P18825 whole entry)

[6] = target: T6, Alpha-2A adrenergic receptor (Homo sapiens, UniProt P08913); experiment: Displacement of [3H]RX821002 from human alpha2A adrenergic receptor expressed in CHO cells after 30 mins by scintillation counting; assay type: cell-based
T6 sequence (P08913 whole entry): T2 sequence (whole entry)

[7] = Displacement of [3H]2-BFI from Sprague-Dawley rat I2 imidazoline binding site by liquid scintillation counting
Mus musculus [8] = experiment: Analgesic activity in CD1 mouse assessed as latency in radiant heat-induced tail flick at 5 mg/kg, sc after 30 mins; assay type: functional, organism-based; parameters: dose 5 mg/kg
Procedure, shortened: (§2)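 Male CD-1 mice, 25–35 g. Radiant heat tail-flick: I.R. source aimed at lower third of tail; basal latency (2-3 s) is the mean of two trials 30 min apart. Test agent 1 or 2 mg/kg ip, or distilled water vehicle, given 15 min before morphine 5.0 mg/kg sc or saline. Readings at 30, 60, 90, 120 and 240 min after morphine, as %MPE; 8–10 mice, means ± SEM.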

Mus musculus [9] = experiment: Potentiation of morphine-induced analgesic activity in CD1 mouse assessed as latency in radiant heat-induced tail flick at 1.250 mg/kg, ip administered 15 mins prior to morphine measured up to 120 mins; assay type: functional, organism-based; parameters: dose 1.25 mg/kg
Procedure, shortened: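 Male CD-1 mice (25–35 g) were given ip pretreatment in distilled-water vehicle 15 min before morphine 5.0 mg/kg sc or saline. Radiant-heat IR tail-flick was applied to the lower third of the tail. Basal latency (2–3 s) was the mean of two trials 30 min apart. Readings at 30, 60, 90, 120 and 240 min post-morphine were expressed as %MPE. Means ± SEM, 8–10 mice.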

Mus musculus [10] = experiment: Potentiation of morphine-induced analgesic activity in CD1 mouse assessed as latency in radiant heat-induced tail flick at 1 mg/kg, ip administered 15 mins prior to morphine measured up to 120 mins; assay type: functional, organism-based; parameters: dose 1 mg/kg; procedure, shortened: as §2
Mus musculus [11] = experiment: Antinociceptive activity in CD1 mouse assessed as latency in radiant heat-induced tail flick at 1 mg/kg, ip from 30 to 240 mins; assay type: functional, organism-based; parameters: dose 1 mg/kg; procedure, shortened: as §2
Mus musculus [12] = experiment: Antinociceptive activity in CD1 mouse assessed as latency in radiant heat-induced tail flick at 2 mg/kg, ip from 30 to 240 mins; assay type: functional, organism-based; parameters: dose 2 mg/kg; procedure, shortened: as §2
Mus musculus [13] = experiment: Potentiation of morphine-induced analgesic activity in CD1 mouse assessed as latency in radiant heat-induced tail flick at 2 mg/kg, ip administered 15 mins prior to morphine measured up to 120 mins; assay type: functional, organism-based; parameters: dose 2 mg/kg; procedure, shortened: as §2
Mus musculus [14] = experiment: Potentiation of morphine-induced analgesic activity in ip dosed CD1 mouse assessed as latency in radiant heat-induced tail flick administered 15 mins prior to morphine in the presence of 2 mg/kg, ip of idazoxan; assay type: functional; conditions: route intraperitoneal
Procedure, shortened: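 CD-1 mice, radiant heat tail-flick. […] Test agent given 15 min before morphine 5.0 mg/kg sc. Latency read after morphine.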

[15] = target: T7, Alpha-1A adrenergic receptor (Homo sapiens, UniProt P35348); experiment: Binding affinity to alpha1A adrenergic receptor
T7 sequence (P35348 whole entry): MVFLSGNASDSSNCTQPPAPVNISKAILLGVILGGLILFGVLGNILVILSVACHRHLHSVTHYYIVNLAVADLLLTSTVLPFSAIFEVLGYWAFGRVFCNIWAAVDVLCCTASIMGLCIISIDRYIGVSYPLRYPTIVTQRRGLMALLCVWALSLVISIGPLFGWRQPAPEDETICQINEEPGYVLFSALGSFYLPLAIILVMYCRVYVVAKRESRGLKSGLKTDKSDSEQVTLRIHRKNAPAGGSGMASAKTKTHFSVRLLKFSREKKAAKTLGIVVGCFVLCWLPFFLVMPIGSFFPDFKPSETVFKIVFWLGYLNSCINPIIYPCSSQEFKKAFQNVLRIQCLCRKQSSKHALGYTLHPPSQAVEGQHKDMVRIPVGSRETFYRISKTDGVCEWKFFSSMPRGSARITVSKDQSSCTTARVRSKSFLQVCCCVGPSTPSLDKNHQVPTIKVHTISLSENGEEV

[16] = target: T8, 5-hydroxytryptamine receptor 1A (Homo sapiens, UniProt P08908); experiment: Binding affinity to 5HT1A receptor
T8 sequence (P08908 whole entry): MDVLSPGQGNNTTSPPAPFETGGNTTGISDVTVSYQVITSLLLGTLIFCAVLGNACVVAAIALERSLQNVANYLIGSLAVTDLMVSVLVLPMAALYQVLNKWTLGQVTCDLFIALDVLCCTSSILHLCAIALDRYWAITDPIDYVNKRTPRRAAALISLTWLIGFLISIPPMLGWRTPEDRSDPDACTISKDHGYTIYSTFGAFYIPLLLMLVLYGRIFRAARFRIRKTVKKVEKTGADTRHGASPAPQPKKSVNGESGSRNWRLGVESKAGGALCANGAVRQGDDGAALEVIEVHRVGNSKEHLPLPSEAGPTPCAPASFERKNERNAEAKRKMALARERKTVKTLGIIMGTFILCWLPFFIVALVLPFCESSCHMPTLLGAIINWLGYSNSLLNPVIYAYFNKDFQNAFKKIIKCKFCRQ

[17] = Binding affinity to I2 imidazoline binding site
[18] = Selectivity ratio of I2 imidazoline binding site to alpha2 adrenergic receptor

Row | SMILES | pKb [1] | pKb [2] | Ki [3] | Ki [4] | pKb [5] | Ki [6] | also measured
1 | c1ccc([C@H]2CO[C@H](C3=NCCN3)CO2)cc1 | < 5 | < 5 | > 10 µM | > 10 µM | < 5 | 7.94 µM | pKi [7]: 5.48
2 | c1ccc([C@@H]2CO[C@@H](C3=NCCN3)CO2)cc1 | < 5 | 6.4 | > 10 µM | > 10 µM | < 5 | 0.398 µM | pKi [7]: 6.52
3 | c1ccc(C2(c3ccccc3)COC(C3=NCCN3)CO2)cc1 (configuration not stated) | < 5 | < 5 | 7.41 µM | 2.82 µM | < 5 | > 10 µM | 
4 | c1ccc(C2(c3ccccc3)COCC(C3=NCCN3)O2)cc1 (configuration not stated) | < 5 | 5.37 | 6.17 µM | 4.47 µM | < 5 | 3.8 µM | 
5 | CN1CC[C@]23c4c5ccc(O)c4O[C@H]2[C@@H](O)C=C[C@H]3[C@H]1C5 |  |  |  |  |  |  | Activity (Mus musculus [8]): Active
6 | COC(=O)[C@@H]1[C@H]2C[C@H]3c4[nH]c5ccccc5c4CCN3C[C@@H]2CC[C@@H]1O |  |  |  |  |  |  | Activity (Mus musculus [9]): inactive
7 | c1ccc(C2COC(C3=NCCN3)CO2)cc1 (racemic) | < 5 | 6.4 | > 10 µM | > 10 µM | < 5 | 0.501 µM | Activity (Mus musculus [10]): Active; Activity (Mus musculus [11]): inactive; Activity (Mus musculus [12]): inactive; Activity (Mus musculus [13]): Active; Activity (Mus musculus [14]): -24%; pKi [7]: 6.35; Ki [15]: > 10 µM; Ki [16]: > 10 µM
8 | c1ccc([C@@H]2CO[C@H](C3=NCCN3)CO2)cc1 (relative stereo) | 5.5 | < 5 | > 10 µM | > 10 µM | < 5 | > 10 µM | 
9 | c1ccc([C@H]2COC[C@@H](C3=NCCN3)O2)cc1 (relative stereo) | 5.18 | < 5 | > 10 µM | > 10 µM | < 5 | 5.37 µM | 
10 | c1ccc([C@@H]2COC[C@@H](C3=NCCN3)O2)cc1 (relative stereo) | < 5 | < 5 | > 10 µM | > 10 µM | < 5 | 6.31 µM | 
11 | c1ccc2c(c1)OCC(C1=NCCN1)O2 (configuration not stated) [IDAZOXAN] | 7.16 | 7.73 |  |  | 7.92 |  | Activity (Mus musculus [13]): inactive; pKi [17]: 8.37
12 | c1ccc(CCC2=NCCN2)cc1 [PHENYZOLINE] |  |  |  |  |  |  | pKi [17]: 8.6; Selectivity ratio [18]: 794

Reference: ChEMBL document CHEMBL1955779, “Favourable involvement of α2A-adrenoreceptor antagonism in the I₂-imidazoline binding sites-mediated morphine analgesia enhancement” (Bioorg Med Chem, 2012)
